Screening data from PubChem BioAssay.
HIV Rev-RRE inh = inhibitors of HIV-1 Rev-RRE RNA interaction. P05866. Rev peptide-RRE RNA binding, FRET. inhibition, % at 8 µM. hit rate 0.79% among 97,000;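 active = inhibition above the screen-wide mean plus 3 SD, cut at about 35% in these data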;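 also: 0% = median DMSO wells and 100% = median Neomycin B control wells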
Target sequence (P05866 whole entry, looked up): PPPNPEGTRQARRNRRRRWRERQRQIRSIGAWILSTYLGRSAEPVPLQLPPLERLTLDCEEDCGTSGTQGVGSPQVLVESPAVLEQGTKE
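Material: labelled RRE RNA duplex and labelled Rev peptide / Buffer or medium: HEPES pH 7.5 salt buffer with EDTA / Compound dosing: single point, 8 µM final nominal compound concentration / Benchmarks: DMSO low control, neomycin B high control / Timing: 5 min preincubation and 15 min binding, 25 °C / Technique: FRET fluorescence readout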
PLK1 PBD inh = blocks phosphopeptide binding to human Plk1 polo box domain | P53350 | Plk1 PBD phosphopeptide binding, fluorescence polarization | inhibition, %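 (tested at about 20 µM)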 | hit rate 0.13% among 97,000; in the data active = inhibition above about 34%, passing the limit was not always enough
Cav32 inh = human Cav3.2 channel inhibition, primary screen; O95180; Cav3.2-expressing cells, Fluo-4 calcium fluorescence FDSS; stronger effect = lower value; B-score at 10 µM; hit rate 4% among 100,000;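 active = single-dose well whose peak fluorescence ratio is a statistical outlier from its plate by either plate-standardised score or position-corrected B-score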
FAK blocker = FAK (human) kinase inhibition; Q05397; biochemical FAK kinase activity assay; inhibition, %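 (tested at 7 µM)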; hit rate 0.84% among 97,000; in the data active = inhibition above about 19%;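 also: 0% = DMSO and 100% = reference compound high control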
PLK1 kinase inh = inhibitors of human PLK1 kinase | recombinant PLK1 kinase, TR-FRET peptide phosphorylation | hit rate 0.53% among 97,000 | inhibition, % at 10 µM | P53350 | AID 619;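 active = inhibition of 50% or more in the single-concentration screen; inactive = inhibition below 50%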;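 also: 0% = DMSO max control and 100% = H-89 dihydrochloride min control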
EphB4 antag = antagonists of human EphB4-ephrin-B2 interaction | hit rate 0.15% among 97,000 | P54760 | EphB4 LBD / TNYL-RAW-Alexa532 peptide, fluorescence polarization | AID 720 | inhibition, % at 7 µM;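 active = inhibition above the screen-wide mean inhibition plus 3 SD, cut at about 15% in these data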;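 also: 0% = DMSO wells and 100% = excess unlabeled TNYL-RAW peptide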
Active calls of the source: *; / = not tested or not shown; [ ] = remark or other dose. The list is not random: actives were taken first. Their share in the collection is about 5.3%.

SMILES | HIV Rev-RRE inh | PLK1 PBD inh | Cav32 inh | FAK blocker | PLK1 kinase inh | EphB4 antag
C=CCN(CC=C)C(=S)NC(=O)c1ccc(-c2ccccc2)cc1 | -6 | 33 | -4.4* | 0 | -11 | 7
O=C(c1cccn2c(=O)c3cc4ccccc4cc3nc12)N1CCN(c2ccccc2)CC1 | 44* | -18 | / | -2 | -13 | -6
CCCNC(=O)C1CNc2ccccc2O1 (centres undefined) | 7 | -12 | -0.44 | 1 | -10 | 2
COc1cc([N+](=O)[O-])ccc1NC(=O)CCCOc1ccc(C)cc1 | 20 | 21 | -0.5 | 4 | -5 | -3
O=C1CC(/C=C/c2ccco2)=Nc2ccccc2N1 | 41* | 13 | -0.62 | -3 | -13 | -2
Cc1ccccc1N1CCN(C(=O)c2ccccc2NC(=O)C2CC=CCC2C(=O)O)CC1 (centres undefined) | 1 | 7 | 0.089 | 1 | -3 | 2
O=C(O)CCC(=O)Nc1ccccc1C(=O)NC1CCCCC1 | 11 | -31 | -0.18 | 0 | -7 | -4
N#C/C(=C\c1cn(CCOc2ccccc2)c2ccccc12)C(=O)NCC1CCCO1 (centres undefined) | -1 | 21 | -4.4* | 4 | -14 | -7
CC1(C)Cc2c(C#N)c(SCCC#N)nc(N3CCOCC3)c2CS1 | / | / | -3.9* | / | / | /
O=C1CC(=O)N(Cc2ccco2)C(=S)N1 | 77* | 34 | 0.36 | 1 | -11 | 1
O=C(NCc1ccc(Cl)cc1)C(=O)NCC1OCCN1S(=O)(=O)c1ccc2c(c1)OCCO2 (centres undefined) | / | / | -5.1* | / | / | /
O=C(CSc1nc(-c2ccco2)cc(C(F)(F)F)n1)N1CCN(c2cccc(Cl)c2)CC1 | -2 | -4 | -3.7 | -1 | -16 | 4
COc1cc(C2C3CN(C)CC=C3C(C#N)=C(N)C2(C#N)C#N)ccc1OC(C)C (centres undefined) | / | / | 0.25 | / | / | /
Cc1cc2cc(CNC(=O)Cc3cccs3)ccc2n1C | / | / | -4.2* | / | / | /
COc1ccc(-c2nnc(SCC(=O)c3cccs3)o2)cc1 | / | / | -5.2* | / | / | /
Cc1cccc(NS(=O)(=O)c2ccc(C3CCCCC3)cc2)c1 | 12 | -15 | -4.5* | 0 | -9 | 1
C/C=C/C(=O)N(CC)c1ccccc1C | / | / | 1 | / | / | /
CCCCN(CC)S(=O)(=O)c1ccc(C(=O)Nc2nnc(-c3ccccc3Cl)o2)cc1 | 14 | -18 | -3 | 0 | -19 | 5
COc1ccc(C(=O)Nc2nc(-c3cccs3)cs2)cc1 | 14 | 11 | -8.9* | 2 | -5 | -2
CC(C)N(C(=O)CSc1nc2ccccc2n1Cc1ccccc1)C(C)C | 8 | -3 | -0.36 | -2 | -10 | 2
COc1[nH]c(/N=C/c2ccccc2)c(C#N)c1C#N | 38* | -25 | -5.9* | -5 | -9 | 4
NC(=O)[C@H]1CC2(CC(c3cccc(NC(=O)COc4ccc(Cl)cc4)c3)=NO2)CN1C(=O)C(c1ccccc1)c1ccccc1 (some centres undefined) | / | / | -2.2 | / | / | /
C#Cc1ccc2c(c1)COc1c3ccccc3nn1-2 | / | / | -0.052 | / | / | /
Cc1occc1-c1nnc(SCC(=O)c2ccc(F)cc2)n1Cc1ccco1 | 6 | 3 | -2.3 | 6 | -7 | 10
O=C(C1=C(O)C(=O)N(c2ncccn2)C1c1cccc(Cl)c1)c1ccco1 (centres undefined) | 36* | 18 | -1.3 | 0 | -4 | 6
SMILES | HIV Rev-RRE inh | PLK1 PBD inh | Cav32 inh | FAK blocker | PLK1 kinase inh | EphB4 antag
CC1(c2nnc(-c3cccc(Cl)c3)o2)CC(c2ccccc2)=NO1 (centres undefined) | / | / | 0.39 | / | / | /
CC(C)CO/C(=N/S(=O)(=O)c1ccccc1)c1ccccc1 | 2 | 25 | -4.1* | -1 | -6 | -4
O=C(OCn1nnc2ccccc2c1=O)C1COc2ccccc2O1 (centres undefined) | 0 | -38 | 0.43 | -1 | -5 | -6
O=C(O)C1=C[C@H](c2ccc(Br)cc2)C[C@H](OCc2ccc(CO)cc2)O1 | / | / | -0.042 | / | / | /
CCn1ncc(Br)c1C(=O)Nc1ccccc1C(=O)OC | 3 | -2 | -1.8 | 53* | -9 | 6
CCOC(=O)c1ccc(NC(=O)CCc2nc(-c3ccccc3Cl)no2)cc1 | / | / | -3.8* | / | / | /
Cc1cccc(-c2nnc(NC(=O)c3ccc(Cl)cc3)o2)c1 | / | / | -4.4* | / | / | /
O=C(NCCO[N+](=O)[O-])c1cccnc1 | / | / | 0.083 | / | / | /
O=C1CC(O)(C(F)F)Oc2ccc3ccccc3c21 (centres undefined) | 2 | -21 | / | 3 | -5 | 1
CSc1nc(C)cc(-c2cc(C(=O)Nc3ccccc3)on2)n1 | / | / | -1.4 | / | / | /
Cc1ccccc1NC(=O)C1CCN(c2cc(-c3ccccc3)nc3ncnn23)CC1 | 2 | 20 | 2.7 | 1 | -14 | 2
Cc1ccc(-c2csc(NC(=O)c3cccc(S(=O)(=O)N4CCN(C)CC4)c3)n2)cc1 | / | / | 0.4 | / | / | /
COc1ccccc1NC(=O)N1CCc2[nH]c3ccc(F)cc3c2C1 | 13 | 4 | -4.2* | -5 | -5 | 1
CCN1/C(=C2\OC(=S)N(C)C2=O)Sc2ccccc21 | 4 | 14 | / | -6 | -2 | -1
CCOC(=O)C1CCCN(C(=O)c2cc3c(C)nc4ccccc4c3o2)C1 (centres undefined) | 6 | 3 | -0.39 | -1 | -13 | -3
Cc1ccc(Cn2ccc(NC(=O)c3c(-c4ccccc4Cl)noc3C)n2)cc1 | 6 | -10 | -5.5* | 4 | -12 | -10
O=C(CCC1CCCC1)c1c(O)c2ccccc2oc1=O | 1 | 47 | -8* | -2 | -18 | 4
CCOC(=O)/C(=C/Nc1ccccc1)[N+](=O)[O-] | 2 | 3 | 0.19 | -3 | -10 | -8
CN(C)/C=c1\sc2c(C#N)cc(C(=O)c3ccc(Br)cc3)n2c1=O | / | / | -6.9* | / | / | /
O=C(CSc1cn(Cc2ccccc2)c2ccccc12)Nc1nccs1 | 3 | -13 | -4.3* | 5 | -6 | -1
CN(C(=O)CSc1nc(-c2ccccc2)cn1N)C(c1ccccc1)c1ccccc1 | 5 | 3 | -6.5* | 6 | -2 | 2
